From ChEMBL document CHEMBL2396655, “Design, synthesis, and biological evaluation of (E)-N-aryl-2-arylethenesulfonamide analogues as potent and orally bioavailable microtubule-targeted anticancer agents” (J Med Chem, 2013) come the findings set out here.

In brackets after ≈: the same amount, converted by molar mass. Activity calls are given as the source filed them. No cut-off for these calls is given here.

The test system of data set [1] is CCRF-CEM. In words: Resistance factor, ratio of GI50 for multidrug-resistant human CEM/C2 cells to GI50 for human CEM cells. It counts as functional.
Data set [2] has as its system CEM/C2. In words: Growth inhibition of multidrug-resistant human CEM/C2 cells. It counts as functional.
For data set [3], the system named is CCRF-CEM. Put plainly: Growth inhibition of human CEM cells. It counts as functional.
In data set [4] the target is T1, Tubulin (Sus scrofa) (UniProt P02554+P02550). In words: Competitive binding affinity to pig brain tubulin paclitaxel binding site at 0.1 to 100 uM after 1 hr by mass spectrophotometric analysis in presence of paclitaxel and GTP. The essentials: (§1)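 Porcine brain tubulin (1.0 mg/mL) in PIPES 80 mM, MgCl₂ 2 mM, EGTA 0.5 mM, pH 6.9, at 37 °C. […] Competitor was 0.1–100 μM for 1 h. Unbound ligand in the 30 kDa ultrafiltrate was measured by MS. Runs were in triplicate; IC50 came from a Hill fit.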

Data set [5] can be described thus: Cytotoxicity against human H80 cells after 96 hrs by trypan blue exclusion assay. The format is functional. The settings on record: H80, 96 h. A digest of the protocol:
(§2)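 Cells were grown in DMEM or RPMI with 10% FBS and plated at 2.5×10⁴ cells/well in 12-well dishes. Compounds were added 24 h later at various concentrations. After 96 h, viable cells were counted by trypan blue exclusion from duplicate wells. Results are the mean of two independent experiments.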

Data set [6] deals with NCI-H417. Put plainly: Cytotoxicity against human NCI-N417 cells after 96 hrs by trypan blue exclusion assay. The format is functional. The following applies: NCI-H417, 96 h. A digest of the protocol:
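Cells grown in DMEM or RPMI with 10% FBS and 1 unit/mL penicillin-streptomycin, seeded in 12-well dishes at 2.5 ×10⁴ cells/mL/well. Compound added 24 h later at various concentrations. Viable cells counted by trypan blue exclusion from duplicate wells after 96 h. Value taken from dose-response curves of two independent experiments.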

Data set [7] relates to PC-3. In words: Cytotoxicity against human PC3 cells after 96 hrs by trypan blue exclusion assay. The format is functional. The settings on record: PC-3, 96 h. The essentials:
as §2

The subject of data set [8] is MOLT-4. In words: Cytotoxicity against human MOLT4 cells after 96 hrs by trypan blue exclusion assay. It counts as functional. The settings on record: MOLT-4, 96 h. The essentials:
as §2

For data set [9], the system named is NCI-H187. Put plainly: Cytotoxicity against human NCI-H187 cells after 96 hrs by trypan blue exclusion assay. The settings on record: NCI-H187, 96 h. It counts as functional. A digest of the protocol:
as §2

The test system of data set [10] is T47D. In words: Cytotoxicity against human T47D cells after 96 hrs by trypan blue exclusion assay. It counts as functional. A digest of the protocol: as §2
Data set [11] has as its system HCT-116. In words: Cytotoxicity against human HCT116 cells after 96 hrs by trypan blue exclusion assay. It counts as functional. The settings on record: HCT-116, 96 h. A digest of the protocol:
as §2

In data set [12] the test system is HCT-15. Put plainly: Cytotoxicity against human HCT15 cells after 96 hrs by trypan blue exclusion assay. The format is functional. The settings on record: HCT-15, 96 h. A digest of the protocol: as §2
Data set [13] relates to Daudi. In words: Cytotoxicity against human Daudi cells after 96 hrs by trypan blue exclusion assay. The format is functional. A digest of the protocol:
as §2

Data set [14] has as its system LNCaP. Put plainly: Cytotoxicity against human LNCAP cells after 96 hrs by trypan blue exclusion assay. It counts as functional. A digest of the protocol: as §2
The nature of data set [15]: Cytotoxicity against human U87 cells after 96 hrs by sulforhodamine B assay. The format is functional, cell-based, U-87MG ATCC. The settings on record: U-87 MG. (The SRB assay estimates cell density from bound dye.)
Data set [16] concerns A-431. In words: Cytotoxicity against human A431 cells after 96 hrs by trypan blue exclusion assay. The format is functional. The following applies: A-431, 96 h. A digest of the protocol:
as §2

In data set [17] the test system is DU-145. In words: Cytotoxicity against human DU145 cells after 96 hrs by trypan blue exclusion assay. It counts as functional, cell-based. The settings on record: for GI50 / IC50: DU-145, 96 h. A digest of the protocol: as §2
The test system of data set [18] is MIA PaCa-2. In words: Cytotoxicity against human MIAPaCa2 cells after 96 hrs by trypan blue exclusion assay. The format is functional. The settings on record: MIA PaCa-2, 96 h. The essentials:
as §2

Data set [19] relates to OVCAR-3. In words: Cytotoxicity against human OVCAR3 cells after 96 hrs by trypan blue exclusion assay. The format is functional. The settings on record: OVCAR-3, 96 h. A digest of the protocol: as §2
The subject of data set [20] is SK-OV-3. In words: Cytotoxicity against human SKOV3 cells after 96 hrs by trypan blue exclusion assay. The format is functional. The following applies: SK-OV-3, 96 h. The essentials: as §2
Data set [21] is described as follows: Cytotoxicity against human RF48 cells after 96 hrs by trypan blue exclusion assay. It counts as functional. The settings on record: RF48, 96 h. A digest of the protocol: as §2
For data set [22], the system named is BT-474. In words: Cytotoxicity against human BT474 cells after 96 hrs by trypan blue exclusion assay. The following applies: BT-474, 96 h. It counts as functional. The essentials: as §2
Data set [23] concerns BT-20. In words: Cytotoxicity against human BT20 cells after 96 hrs by trypan blue exclusion assay. The format is functional. The following applies: BT-20, 96 h. A digest of the protocol: as §2
Data set [24] is described as follows: Cytotoxicity against human NAMALWA cells after 96 hrs by trypan blue exclusion assay. It counts as functional. The settings on record: NAMALVA. A digest of the protocol: as §2
In data set [25] the test system is K562. In words: Cytotoxicity against human K562 cells after 96 hrs by trypan blue exclusion assay. It counts as functional, cell-based. The following applies: for GI50 / IC50: K562, 96 h. The essentials: as §2
The nature of data set [26]: Cytotoxicity against human Caco2 cells after 1 hr by Alamar Blue assay. The format is cell-based. The settings on record: Caco-2 cells, read-out: LD50. In general terms: The colour change of resazurin is a common sign of viable cells or microbes.
The target in data set [27] is T1, Tubulin (Sus scrofa). Put plainly: Competitive binding affinity to pig brain tubulin vinblastine binding site at 0.1 to 100 uM after 1 hr by mass spectrophotometric analysis in presence of vinblastine. The essentials: as §1
Data set [28] is filed under the species Bos taurus. In words: Inhibition of bovine brain tubulin assessed as destabilization of microtubule polymerization at 10 uM over 40 mins by spectrophotometric analysis. The essentials: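 Purified bovine brain tubulin was incubated at 37 °C with 10 μM compound, DMSO or reference agents. Polymerization was followed as rising absorbance at 340 nm over 40 min. Data are representative of three independent experiments.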

Data set [29] in a line: Solubility of the compound in water. The format is physicochemical.
Data set [30] deals with MCF7. In words: Cytotoxicity against human MCF7 cells after 96 hrs by trypan blue exclusion assay. The settings on record: MCF7, 96 h. It counts as functional. The essentials: as §2
Data set [31] in a line: Growth inhibition of human MES-SA cells. The format is functional.
Data set [32] can be described thus: Growth inhibition of multidrug-resistant human MES-SA/Dx5 cells. It counts as functional.
Data set [33] deals with MES-SA. Put plainly: Resistance factor, ratio of GI50 for multidrug-resistant human MES-SA/Dx5 cells to GI50 for human MES-SA cells. It counts as functional.

By GI50 is commonly meant the concentration at which growth is held to half of that of the control. For `CC[C@@]1(O)C(=O)OCc2c1cc1n(c2=O)Cc2cc3ccccc3nc2-1` [CAMPTOTHECIN], the RatioGI50 in [1] stood at 500. Further, the GI50 in [2] stood at 1000 nM; in [3] it was 2 nM.
`CC(=O)O[C@@]12CO[C@@H]1C[C@H](O)[C@@]1(C)C(=O)[C@H](O)C3=C(C)[C@@H](OC(=O)[C@H](O)[C@@H](NC(=O)OC(C)(C)C)c4ccccc4)C[C@@](O)([C@@H](OC(=O)c4ccccc4)[C@H]21)C3(C)C`: the result in [4] was Active.
Broadly, the IC50 is the concentration that gives 50% inhibition. Low values mean greater potency, high ones weaker potency. With `COc1ccc(NS(=O)(=O)/C=C/c2c(OC)cc(OC)cc2OC)cc1`, the GI50 in [5] was determined as 100 nM; in data set [6], 50 nM; in [7], 100 nM; in data set [8], 100 nM; in data set [9] it was 100 nM; in data set [10] it was 100 nM. Besides, the GI50 in data set [11] is 100 nM; in data set [12] it was 100 nM; in data set [13], 100 nM; in [14] it was 100 nM; in data set [16], 30 nM; in data set [17], 75 nM. Moreover, the GI50 in data set [18] amounted to 100 nM; in [19] it was 100 nM; in data set [20], 100 nM; in data set [21], 25 nM; in data set [22] it was 250 nM; in data set [23] it was 250 nM. The values for the GI50 in data set [24] and in data set [25] were 100 nM and 75 nM, respectively. In addition, the figures for the IC50 in [15], in data set [17] and in data set [25] were 229 nM, 200 nM and 75 nM, respectively. For the same compound, the Activity entry in data set [17] and in data set [25] was “Dose-dependent effect” in each case.
On to `O=c1cc[nH]c(=S)[nH]1` [THIOURACIL], for which the CC50 at 1 h in data set [26] is more than 1 mM.
Regarding `CC[C@]1(O)C[C@H]2CN(CCc3c([nH]c4ccccc34)[C@@](C(=O)OC)(c3cc4c(cc3OC)N(C=O)[C@H]3[C@@](O)(C(=O)OC)[C@H](OC(C)=O)[C@]5(CC)C=CCN6CC[C@]43[C@@H]65)C2)C1`, the result in data set [27] was Active.
Regarding `COc1cc(OC)c(/C=C/S(=O)(=O)Nc2ccc(OC)c(O)c2)c(OC)c1`, the GI50 in [5] was found to be 25 nM; in [6], 10 nM; in [14], 50 nM; in [16] it was 600 nM; in data set [17], 50 nM; in data set [19] it was 100 nM. The GI50 in data set [23] is 250 nM; in data set [24], 25 nM; in data set [25], 15 nM. The IC50 came out at 26 nM in data set [15], 30 nM in data set [17] and 15 nM in data set [25]. Further, the Activity entry in data set [17] and in [25] was “Dose-dependent effect” each time.
One may read the solubility as the concentration that dissolves in the medium under given conditions. On to `COc1cc(OC)c(/C=C/S(=O)(=O)Nc2ccc(OC)c(NCC(=O)O)c2)c(OC)c1`, for which, in data set [28], the inhibition entry was “Active”. In data set [17], the Activity result is “Dose-dependent effect” and half-maximal inhibition (IC50) was put at 400 nM. The compound further gave a solubility in data set [29] of 10000 µg/mL (≈ 22.1 mM). For the same compound, in data set [25], the Activity result was “Dose-dependent effect” and the IC50 turned out to be 20 nM.
Take `COc1cc(OC)c(/C=C/S(=O)(=O)Nc2ccc(OC)c(NC(C)C(=O)O)c2)c(OC)c1` (stereo unspecified): in data set [17], the Activity entry was “Dose-dependent effect” and the IC50 came to 40 nM. In data set [29], this compound returned a solubility of 10000 µg/mL (≈ 21.4 mM). For the same compound, in [25], the Activity entry is “Dose-dependent effect” and the IC50 turned out to be 8 nM.
`COc1cc(OC)c(/C=C/S(=O)(=O)Nc2ccc(OC)c(NC(C)(C)C(=O)O)c2)c(OC)c1`: the GI50 in [6] was found to be 30 nM; in [30], 80 nM; in data set [12] it was 200 nM; in data set [14], 100 nM; in data set [16] it was 150 nM; in [17], 150 nM. In addition, the GI50 in data set [18] was determined as 80 nM; in data set [22] it was 150 nM; in [23], 100 nM; in [31] it was 70 nM; in data set [32], 90 nM; in data set [25], 10 nM. In addition, the inhibition entry in [28] was “Active”. Further, the IC50 in [15] amounted to 90 nM; in [17], 70 nM; in data set [25] it was 5 nM. Further, the Activity result in [17] and in data set [25] was “Dose-dependent effect” each time. The concentration in solution in [29] (solubility) was 10000 µg/mL (≈ 20.8 mM). Moreover, the RatioGI50 in data set [33] worked out at 1.3.
